# Compound activity as filed in PubChem.
# IMP-1 inhibitor = inhibitors of Pseudomonas aeruginosa IMP-1 metallo-beta-lactamase. purified IMP-1, nitrocefin hydrolysis, epi-absorbance fluorescence. inhibition, % at 5.6 µM. 290,000 tested, 0.45% active;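 active means inhibition above the mean plus 3 SD of all compounds in the same screening run, cut at about 4.5% in these data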;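 further: 0% = IMP-1 with DMSO and 100% = DMSO wells lacking enzyme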
#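 System: purified recombinant IMP-1 beta-lactamase. Medium: Zinc- and detergent-supplemented HEPES buffer, pH 7.1. Compound: one 5.6 µM dose […]. Schedule: 15 min preincubation plus 25 min reaction at 25 °C. Technique: Epi-absorbance fluorescence, 480 nm excitation, 530 nm emission.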
# DNA FID counter-1 = displaces DNA intercalator in HCV helicase counter-screen | DNA fluorescent intercalator displacement, fluorescence | inhibition, % at 7.9 µM | 290,000 tested, 0.17% active;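 further: 0% = vehicle and 100% = reference compound; higher means more ethidium bromide displaced from hairpin DNA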
# SUMO HTRF inh = inhibitors of human SUMOylation (UBC9) | HTRF SUMOylation assay, SAE1/SAE2 + UBC9, in vitro | inhibition, % at 35 µM | 290,000 tested, 0.36% active | AID 2006; in the data active means inhibition above about 50%, passing the limit was not always enough
# Target sequence (P63279 whole entry, looked up): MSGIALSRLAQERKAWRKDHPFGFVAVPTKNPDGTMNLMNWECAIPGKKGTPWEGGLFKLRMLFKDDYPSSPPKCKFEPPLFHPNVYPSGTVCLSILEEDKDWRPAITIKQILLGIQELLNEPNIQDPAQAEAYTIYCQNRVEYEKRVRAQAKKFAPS
# HCV NS3 hel inh = blocks Hepatitis C virus NS3 helicase unwinding | NS3 helicase DNA unwinding, Cy5 molecular beacon fluorescence | inhibition, % at 10.9 µM | 290,000 tested, 0.56% active | AID 1800;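 active means inhibition above the mean of all tested compounds plus 3 SD, set per campaign, cut at about 35% in these data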;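 further: 0% = DMSO wells and 100% = thioflavine S control wells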
#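 Control set: DMSO versus 110 µM thioflavine S; Material: NS3 helicase fragment of HCV; Measured by: Cy5 fluorescence at 0 and 60 min, beacon hairpin quenching; Read-out basis: percent inhibition from t60/t0 fluorescence ratio; Times: reaction time 60 min, 25 °C; Repeats: single replicate; Compound dosing: single dose, 10.9 µM nominal final, DMSO 0.8% final.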
# VIM-2 inhibitor = blocks Pseudomonas aeruginosa VIM-2 metallo-beta-lactamase. purified VIM-2, nitrocefin hydrolysis, epi-absorbance fluorescence. inhibition, % at 5.6 µM. 290,000 tested, 0.89% active;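 active means inhibition above the mean of all tested compounds plus 3 SD, cutoff set per screening run, cut at about 7.5% in these data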;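 further: red hydrolysis product quenches plate fluorescence so inhibitors raise well fluorescence; 0% = enzyme with DMSO and 100% = DMSO without enzyme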
# NS3 helicase cf = confirmation of Hepatitis C virus NS3 helicase inhibitors; shares compounds with HCV NS3 hel inh; NS3 helicase DNA unwinding, Cy5 molecular beacon fluorescence; inhibition, % at 10.9 µM; 1,600 tested, 31% active; AID 1943;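 active means inhibition above the mean of all tested compounds plus 3 SD, cutoff set per campaign, cut at about 36% in these data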
# DNA FID counter-2 = displaces DNA intercalator in HCV helicase counter-screen. shares compounds with HCV NS3 hel inh. DNA fluorescent intercalator displacement, fluorescence. inhibition, % at 7.9 µM. 1,600 tested, 4% active. AID 1945;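 further: 0% = vehicle and 100% = reference compound; higher means more displacement of ethidium bromide from the DNA hairpin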
# An asterisk follows results filed as active; . = no result given. Sampled rows, rich in hits. Any-hit rate of the full collection: about 2.1%. Unless noted, no stated cut-off is given here; in the data, active means inhibition above about 37%; inactive means the rest.
SMILES,IMP-1 inhibitor,DNA FID counter-1,SUMO HTRF inh,HCV NS3 hel inh,VIM-2 inhibitor,NS3 helicase cf,DNA FID counter-2
NC(=O)NC(=O)COC(=O)/C=C/c1cccs1,-3,-5,7,1,-2,.,.
CNC(C)C#Cc1ccc2sc3cccc(OC)c3c(=O)c2c1 (stereo not given),1,-18,18,39*,8,19,7
CCOC(=O)NC(=S)c1ccc[nH]1,-3,-5,11,-6,-1,.,.
CSc1sc(-c2ccnc(SCC(=O)C(C)(C)C)n2)c2c1C(=O)CC(C)(C)C2,14*,-22,15,56*,4,-9,-21
CCOC(=O)NC1(NC(C)C)Oc2ccccc2O1,-3,-5,-11,16,-3,.,.
COc1ccc(-n2c(SCC(=O)Nc3ccc(C(=O)O)cc3)nnc2-c2cccs2)cc1,-5,-40,6,64*,0,-5,-24
CCn1c(SCC(=O)c2ccc3c(c2)OCCO3)nnc1-c1ccco1,0,-17,14,48*,2,-7,-21
Cc1cc(=O)oc2cc(OCC(=O)NC(Cc3c[nH]c4ccc(O)cc34)C(=O)O)c(Cl)cc12 (stereo not given),-4,-24,2,40*,-3,0,-24
COCCn1c(SCC(=O)c2ccc3c(c2)OCCO3)nnc1-c1ccco1,-2,-17,24,2,1,.,.
O=c1[nH]c(-c2ccccc2)nn1-c1ccc(Br)cc1Br,-3,-13,4,-3,-3,.,.
COCCCNC(=S)N(Cc1ccccc1)Cc1ccccc1,-5,-9,-4,11,-2,.,.
COC(=O)N/N=C/c1cc(C)n(-c2ccc(F)cc2)c1C,-4,-3,11,42*,-2,-5,15
COc1ccc(CCC(C)NCc2cccc(Br)c2)cc1 (stereo not given),1,17,0,-12,0,.,.
Cc1ccc(NNc2c(C)nc3ccccc3nc2=O)cc1,-1,-8,7,3,-2,.,.
COc1cc(CN2CCN(C(C)C)C(CCO)C2)ccc1OCc1ccccc1 (stereo not given),-4,1,-2,5,-3,.,.
CCCN(CCC)CCCNC(=O)Cn1cnc2sc(C)c(S(=O)(=O)N3CCOCC3)c2c1=O,-2,1,14,4,-2,.,.
Cc1ccc(-n2c(-c3cc(C)n(C)n3)n[nH]c2=S)cc1,-2,-11,19,0,-3,.,.
CC1(C)Cc2c(c(-c3ccco3)[nH]c(=O)c2C#N)CS1,0,-7,33,44*,-2,75*,7
Cc1ccc(O)c(C=Nc2cc(C)ccc2O)c1,0,-6,18,28,1,.,.
CCc1cc(=O)oc2c3c(cc(OCC(=O)NC4CC4)c12)OC(C)(C)CC3,1,-20,31,42*,3,-8,-37
O=C(O)c1ccccc1N1C(=O)C2C3c4ccccc4C(Br)(c4ccccc43)C2C1=O (stereo not given),0,-18,19,40*,-2,42*,-21
COc1ccc(/C(C)=N/NC(=S)NCCc2ccccc2)c(O)c1,0,-9,12,42*,0,9,-5
CCCC[n+]1ccn(-c2nc3ccccc3nc2[N-]S(=O)(=O)c2ccccc2)c1,-1,-11,-5,8,1,.,.
Cc1ccc(S(=O)(=O)N2CCN(C(=O)c3cc(=O)c4ccccc4o3)CC2)cc1,-1,-26,8,3,-2,.,.
O=C(O)CCn1c(SCCOc2ccccc2)nc2ccccc21,-3,-36,8,41*,0,-17,-2
SMILES,IMP-1 inhibitor,DNA FID counter-1,SUMO HTRF inh,HCV NS3 hel inh,VIM-2 inhibitor,NS3 helicase cf,DNA FID counter-2
C=CCn1c(=O)c2c(nc3n2CCCN3CCc2ccc(OC)c(OC)c2)n(C)c1=O,-4,-28,7,-12,-3,.,.
C=CCOc1ccc(C2/C(=C(\O)c3ccc4c(c3)OCCO4)C(=O)C(=O)N2CCCN2CCOCC2)cc1 (stereo not given),-3,-25,6,50*,-5,3,-8
COc1ccc(C2C(C(C)=O)=C(C)N=c3s/c(=C\c4ccco4)c(=O)n32)c(OC)c1 (stereo not given),0,-25,19,54*,0,-29,-10
CCOC(=O)Cc1csc(NC(=O)c2sc3nc4c(C)cc(C)cc4cc3c2N)n1,-2,-3,1,38*,1,-11,-25
Cc1ccc(NC(=O)CSc2nc(O)cc(=O)n2-c2ccc(C)cc2)cc1,0,-32,.,48*,1,36*,-18
CCOC(=O)c1sc(N2C(=O)C(O)=C(C(=O)c3ccco3)C2c2ccc([N+](=O)[O-])cc2)nc1C (stereo not given),-3,-2,-6,37*,-2,106*,28
CCn1cc(CNC(=O)c2cccc([N+](=O)[O-])c2)c(C)n1,-1,-5,4,11,0,.,.
CC(C)CSC1=NSC2=NC(=O)/C(=C\c3coc4ccccc4c3=O)C(=N)N12,-2,-12,8,33,-4,.,.
CCN(CC)c1ccc(Nc2nc(N3CCOCC3)c3ccccc3n2)cc1,-8,7,0,-20,1,.,.
Cc1nn(CC(=O)NCCc2ccco2)c(=O)c2nn(-c3ccccc3)c(C)c12,-4,-30,18,48*,-2,8,-7
Nc1nc(-c2ccco2)cs1,-2,0,-5,37*,1,-14,-1
COC(=O)c1cc(S(=O)(=O)NCCc2ccc(C)cc2)c[nH]1,-4,-13,-5,-9,-1,.,.
COCc1cc(CNC(=O)C2CCC(=O)N(Cc3ccccc3F)C2)[nH]n1 (stereo not given),-1,-3,7,-1,-1,.,.
CN(C)c1ccc(NC(=O)C2C3C=CC(C3)C2C(=O)O)cc1 (stereo not given),-10,11,-244,56*,1,30,14
Cc1cccc(-n2ccnc2CN2CCC(CO)(Cc3ccccc3)CC2)c1,-3,-11,-8,-3,-4,.,.
Cc1ccc(-n2nc3ccc(N)cc3n2)cc1C,-5,-3,36,70*,-1,-9,28
CC(=O)c1ccc(N2CCN(S(=O)(=O)c3ccc4c(c3)NC(=O)CO4)CC2)cc1,-2,-28,-2,1,-4,.,.
